Series [1] can be described thus: Ex vivo inhibition of MAOA in CD1 mouse brain homogenates assessed as MAOA level at 1 mg/kg, po administered via gavage for 7 days and measured 1 hr post last dose by monoamine oxidase assay (reference value: 0.39 +/- 0.04 nmol/min/mg). It counts as functional. To be noted: time 7 day.
The target of series [2] is T1, Amine oxidase [flavin-containing] B (Homo sapiens, UniProt P27338).
T1 sequence (P27338 whole entry): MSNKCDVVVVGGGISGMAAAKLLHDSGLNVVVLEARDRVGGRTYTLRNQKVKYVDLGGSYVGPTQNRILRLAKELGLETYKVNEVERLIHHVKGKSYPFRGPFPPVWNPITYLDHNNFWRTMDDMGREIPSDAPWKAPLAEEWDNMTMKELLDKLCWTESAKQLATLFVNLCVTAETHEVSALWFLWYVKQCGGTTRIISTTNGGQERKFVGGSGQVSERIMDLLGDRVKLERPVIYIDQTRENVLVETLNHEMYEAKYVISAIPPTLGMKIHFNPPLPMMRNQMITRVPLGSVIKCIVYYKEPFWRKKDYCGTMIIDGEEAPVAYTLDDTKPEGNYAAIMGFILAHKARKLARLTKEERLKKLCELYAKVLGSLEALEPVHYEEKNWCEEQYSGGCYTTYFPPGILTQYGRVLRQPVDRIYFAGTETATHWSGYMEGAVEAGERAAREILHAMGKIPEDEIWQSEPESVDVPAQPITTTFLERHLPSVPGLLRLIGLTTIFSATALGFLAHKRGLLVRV
In words: Reversible inhibition of human MAO-B assessed as residual enzyme activity at 4 fold IC50 incubated for 15 mins and measured before dialysis relative to control. The method, boiled down:
(§1)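 Dialysed (MWCO 12 000) at 4 °C for 24 h against 100 mM potassium phosphate pH 7.4, 5% sucrose, buffer changed twice. Dialysed and undialysed mixtures assayed together; residual activity from triplicates.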

Series [3] can be described thus: Ex vivo inhibition of MAOA in CD1 mouse brain homogenates assessed as MAOA level at 3 mg/kg, po administered via gavage for 7 days and measured 1 hr post last dose by monoamine oxidase assay (reference value: 0.39 +/- 0.04 nmol/min/mg). The series is classed as functional. As to conditions: time 7 day.
Series [4] has as its target T2, Amine oxidase [flavin-containing] A (Homo sapiens, UniProt P21397).
T2 sequence (P21397 whole entry): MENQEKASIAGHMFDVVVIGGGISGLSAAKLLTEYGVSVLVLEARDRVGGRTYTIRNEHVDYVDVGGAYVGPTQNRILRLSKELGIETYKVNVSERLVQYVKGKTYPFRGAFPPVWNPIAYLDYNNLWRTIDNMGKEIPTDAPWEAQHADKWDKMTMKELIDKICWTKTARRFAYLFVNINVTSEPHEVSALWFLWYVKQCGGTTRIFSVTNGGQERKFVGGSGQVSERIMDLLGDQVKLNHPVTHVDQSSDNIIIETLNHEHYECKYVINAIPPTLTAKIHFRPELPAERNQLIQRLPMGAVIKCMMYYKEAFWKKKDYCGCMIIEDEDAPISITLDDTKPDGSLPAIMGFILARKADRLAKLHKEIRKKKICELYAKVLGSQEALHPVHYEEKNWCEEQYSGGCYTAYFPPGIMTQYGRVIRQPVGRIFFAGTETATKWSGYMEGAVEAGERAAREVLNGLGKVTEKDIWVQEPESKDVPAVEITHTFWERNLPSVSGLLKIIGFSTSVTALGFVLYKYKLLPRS
The series is described as follows: Reversible inhibition of human MAO-A assessed as residual enzyme activity at 4 fold IC50 incubated for 15 mins and measured 24 hrs post dialysis by dialysis method relative to control. As to conditions: 24.25 h, time 1455 min. The method, boiled down: as §1

Series [5] in a line: Cytotoxicity against human HepG2 cells assessed as cell viability at 7.5 uM incubated for 2 hrs by MTT assay relative to control. It counts as cell-based. As to conditions: read-out: Activity. The method, boiled down:
(§2)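 HepG2 human hepatoma cells; viability read by MTT assay, with 0.1% DMSO as vehicle control. Viability given as % of control, mean ± SEM (n = 3); p < 0.05 taken as significant.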
(In general: Tetrazolium assays rely on reduction of a dye to a coloured formazan, in cell work by metabolically active cells.)

Series [6] is described as follows: Ex vivo inhibition of MAOA in CD1 mouse brain homogenates assessed as MAOA level at 10 mg/kg, po administered via gavage for 7 days and measured 1 hr post last dose by monoamine oxidase assay (reference value: 0.39 +/- 0.04 nmol/min/mg). It counts as functional. To be noted: time 7 day.
Series [7] is described as follows: Ex vivo inhibition of MAOA in CD1 mouse brain homogenates assessed as inhibition of 5-HT deamination by measuring 5-HIAA metabolite levels by using at 3 mg/kg, po administered via gavage for 7 days and measured 1 hr post last dose by HPLC analysis (reference value: 0.33 +/- 0.02 ug/g). The series is classed as functional. As to conditions: time 7 day.
Series [8] can be described thus: Ex vivo inhibition of MAOA in CD1 mouse brain homogenates assessed as inhibition of 5-HT deamination by measuring 5-HIAA metabolite levels by using at 10 mg/kg, po administered via gavage for 7 days and measured 1 hr post last dose by HPLC analysis (reference value: 0.33 +/- 0.02 ug/g). The series is classed as functional. To be noted: time 7 day.
Series [9] is described as follows: Cytotoxicity against human HepG2 cells assessed as cell viability at 15 uM incubated for 2 hrs by MTT assay relative to control. It counts as cell-based. As to conditions: read-out: Activity. The gist of the method: as §2
Series [10] has as its target T2, Amine oxidase [flavin-containing] A. In words: Reversible inhibition of human MAO-A assessed as residual enzyme activity at 4 fold IC50 incubated for 15 mins and measured before dialysis by dialysis method relative to control. The method, boiled down: as §1
The nature of series [11]: Ex vivo inhibition of MAOA in CD1 mouse brain homogenates assessed as 5-HT levels at 3 mg/kg, po administered via gavage for 7 days and measured 1 hr post last dose by ELISA kit method (reference value: 0.78 +/- 0.01 ug/g). It counts as functional. To be noted: time 7 day. Background: In an ELISA, binding on a coated surface is turned into a signal by an enzyme label.

Series [12] is described as follows: Ex vivo inhibition of MAOA in CD1 mouse brain homogenates assessed as 5-HT levels at 1 mg/kg, po administered via gavage for 7 days and measured 1 hr post last dose by ELISA kit method (reference value: 0.78 +/- 0.01 ug/g). The series is classed as functional. To be noted: time 7 day.
Series [13] in a line: Ex vivo inhibition of MAOA in CD1 mouse brain homogenates assessed as inhibition of 5-HT deamination by measuring 5-HIAA metabolite levels by using at 1 mg/kg, po administered via gavage for 7 days and measured 1 hr post last dose by HPLC analysis (reference value: 0.33 +/- 0.02 ug/g). It counts as functional. To be noted: time 7 day.
Series [14] in a line: Ex vivo inhibition of MAOA in CD1 mouse brain homogenates assessed as 5-HT levels at 10 mg/kg, po administered via gavage for 7 days and measured 1 hr post last dose by ELISA kit method (reference value: 0.78 +/- 0.01 ug/g). To be noted: time 7 day. It counts as functional.
The target of series [15] is T1, Amine oxidase [flavin-containing] B. In words: Reversible inhibition of human MAO-B assessed as residual enzyme activity at 4 fold IC50 incubated for 15 mins and measured 24 hrs post dialysis relative to control. To be noted: 24.25 h, time 1455 min. The gist of the method:
as §1

Series [16] can be described thus: Cytotoxicity against human HepG2 cells assessed as cell viability at 30 uM incubated for 2 hrs by MTT assay relative to control. To be noted: read-out: Activity. The series is classed as cell-based. The method, boiled down:
as §2

Series [17] can be described thus: Ex vivo inhibition of MAOA in CD1 mouse brain homogenates assessed as 5-HT levels at 30 mg/kg, po administered as subchronic dose via gavage for 7 days and measured 1 hr post last dose by ELISA kit method (reference value: 0.78 +/- 0.01 ug/g). It counts as functional. As to conditions: time 7 day.

As to `O=C(NCCN1CCOCC1)c1ccc(Cl)cc1` [MOCLOBEMIDE], the Activity in [1] was found to be 0.41 nmol/min/mg; in series [2] it was 88%; in [3], 0.41 nmol/min/mg; in series [4] it was 93.77%; in series [6] it was 0.4 nmol/min/mg; in series [7], 0.32 µg/g. For the same compound, the Activity stood at 0.3 µg/g in series [8]; 36% in series [10]; 0.79 µg/g in series [11]; 0.78 µg/g in series [12]; 0.33 µg/g in [13]; 0.82 µg/g in series [14]. Moreover, the Activity in series [15] was 89.55%. For the same compound, the viability at 2 h, 7.5 µM in series [5] worked out at 90.8%. Besides, in [9], the viability at 2 h, 15 µM amounted to 88.5%. Further, in series [16], the viability at 2 h, 30 µM worked out at 86%.
Take `COc1ccc(C2=NN(C(=O)Cn3c(=O)oc4ccc(C)cc43)C(c3cccc(OC)c3OC)C2)cc1` (stereo not drawn): the Activity came to 0.39 nmol/min/mg in [1]; 74.19% in series [2]; 0.34 nmol/min/mg in [3]; 92.55% in series [4]; 0.27 nmol/min/mg in series [6]; 0.3 µg/g in series [7]. The Activity in series [8] was 0.29 µg/g; in series [10], 22.16%; in [17], 1.15 µg/g; in [11] it was 0.85 µg/g; in series [12] it was 0.8 µg/g; in series [13], 0.32 µg/g. Moreover, the Activity was determined as 0.99 µg/g in [14] and 94.16% in series [15]. In addition, the viability at 2 h, 7.5 µM in [5] came out at 101%. For the same compound, the viability at 2 h, 15 µM in series [9] was 99.6%. In addition, the viability at 2 h, 30 µM in series [16] is 84.9%.

(Values after ChEMBL document CHEMBL4706681, “New 2-Pyrazoline and Hydrazone Derivatives as Potent and Selective Monoamine Oxidase A Inhibitors” (J Med Chem, 2021).)
